The source of these data is ChEMBL document CHEMBL4342528, “Discovery of a First-in-Class Protein Arginine Methyltransferase 6 (PRMT6) Covalent Inhibitor” (J Med Chem, 2020).

The source made the active and inactive calls. The calls are words filed in the database; no cut-off is given here.

The target in data set [1] is T1, Protein arginine N-methyltransferase 8 (Homo sapiens, UniProt Q9NR22). Put plainly: Inhibition of human PRMT8 using [3H]SAM as donor and [3H]methylated biotin-labeled peptide as substrate by scintillation proximity assay. The method, boiled down: (§1)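 Radiometric SPA: ³H-methyl transfer from ³H-SAM to biotin-labeled peptide, captured on streptavidin/scintillant-coated plate, counts per minute read; substrate and cofactor each at their Km for the enzyme; compound titrated; IC50 from triplicate determinations, mean ± SD.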
Target sequence in this assay (Q9NR22 whole entry): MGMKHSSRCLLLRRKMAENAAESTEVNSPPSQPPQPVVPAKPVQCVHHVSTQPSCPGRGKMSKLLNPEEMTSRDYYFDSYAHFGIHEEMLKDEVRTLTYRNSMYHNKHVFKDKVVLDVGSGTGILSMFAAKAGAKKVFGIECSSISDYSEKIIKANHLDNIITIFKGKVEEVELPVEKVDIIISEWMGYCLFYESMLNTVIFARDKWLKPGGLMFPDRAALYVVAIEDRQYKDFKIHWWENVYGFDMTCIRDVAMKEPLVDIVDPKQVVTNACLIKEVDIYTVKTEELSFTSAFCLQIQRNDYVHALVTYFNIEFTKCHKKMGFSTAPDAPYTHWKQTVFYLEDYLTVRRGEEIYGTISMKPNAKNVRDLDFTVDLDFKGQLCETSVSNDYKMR
Background: In a scintillation proximity assay essentially only radioactivity close to the scintillant gives light.

Data set [2] concerns the target T2, Histone-arginine methyltransferase CARM1 (Homo sapiens) (UniProt Q86X55).
T2 sequence (whole entry): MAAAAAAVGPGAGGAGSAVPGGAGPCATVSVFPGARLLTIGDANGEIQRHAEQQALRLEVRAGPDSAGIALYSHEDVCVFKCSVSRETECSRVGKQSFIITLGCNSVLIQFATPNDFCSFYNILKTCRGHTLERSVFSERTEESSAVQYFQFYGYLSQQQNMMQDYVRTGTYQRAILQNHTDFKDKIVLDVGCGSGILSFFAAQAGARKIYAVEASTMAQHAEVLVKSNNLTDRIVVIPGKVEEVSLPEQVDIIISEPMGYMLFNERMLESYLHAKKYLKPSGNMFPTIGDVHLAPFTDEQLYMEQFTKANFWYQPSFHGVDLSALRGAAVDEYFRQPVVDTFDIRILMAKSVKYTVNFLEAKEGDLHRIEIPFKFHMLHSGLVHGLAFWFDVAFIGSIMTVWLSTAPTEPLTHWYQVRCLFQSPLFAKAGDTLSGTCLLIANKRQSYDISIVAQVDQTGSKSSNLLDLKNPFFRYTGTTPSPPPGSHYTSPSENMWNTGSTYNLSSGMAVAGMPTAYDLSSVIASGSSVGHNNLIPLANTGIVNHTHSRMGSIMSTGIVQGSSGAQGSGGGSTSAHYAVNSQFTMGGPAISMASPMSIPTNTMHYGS
Put plainly: Inhibition of PRMT4 (unknown origin) assessed as reduction in incorporation of [3H]-labeled methyl group into biotinylated substrate using [3H-SAM] at 50 uM incubated for 1 hr by scintillation proximity assay relative to control. A digest of the protocol: (§2)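 Panel of 33 methyltransferases (22 PKMTs, 3 DNMTs, 8 PRMTs), each tested at 10 and 50 μM compound. Activity was read as ³H-methyl transfer from ³H-SAM in a radiometric assay done as previously described.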

The target of data set [3] is Histone-lysine N-methyltransferase PRDM9 (Homo sapiens) (UniProt Q9NQV7). Nature of the data set: Inhibition of PRDM9 (unknown origin) assessed as reduction in incorporation of [3H]-labeled methyl group into biotinylated substrate using [3H-SAM] at 10 uM incubated for 1 hr by scintillation proximity assay. A digest of the protocol: as §2
Data set [4] deals with Histone-lysine N-methyltransferase 2C (Homo sapiens) (UniProt Q8NEZ4). Put plainly: Inhibition of MLL3 (unknown origin) assessed as reduction in incorporation of [3H]-labeled methyl group into biotinylated substrate using [3H-SAM] at 10 uM incubated for 1 hr by scintillation proximity assay. A digest of the protocol: as §2
Data set [5] addresses Protein arginine N-methyltransferase 9 (Homo sapiens) (UniProt Q6P2P2). Nature of the data set: Inhibition of PRMT9 (unknown origin) assessed as reduction in incorporation of [3H]-labeled methyl group into biotinylated substrate using [3H-SAM] at 10 uM incubated for 1 hr by scintillation proximity assay. The method, boiled down: as §2
Data set [6] deals with T3, Protein arginine N-methyltransferase 6 (Homo sapiens, UniProt Q96LA8). Nature of the data set: Inhibition of PRMT6 (unknown origin) assessed as reduction in incorporation of [3H]-labeled methyl group into biotinylated substrate using [3H-SAM] at 50 uM incubated for 1 hr by scintillation proximity assay relative to control. The method, boiled down:
as §2

The subject of a further data set is MCF7. Put plainly: Toxicity in human MCF7 cells assessed as reduction in cell viability up to 20 uM incubated for 3 days by CCK8 assay. The class given is cell-based. Conditions: mcf7, 72 h. A digest of the protocol:
(§3)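 Cells seeded 1×10^4 per well in triplicate, treated after 24 h with serial dilutions from 20 μM for 3 days; CCK-8 (WST-8) added, 4 h at 37 °C, absorbance at 450 nm; mean ± SD of three replicate experiments.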
A general note: Formazan colour is commonly taken as a measure of viable cells.

For data set [7], the target named is T3, Protein arginine N-methyltransferase 6. Nature of the data set: Inhibition of PRMT6 (unknown origin) assessed as reduction in incorporation of [3H]-labeled methyl group into biotinylated substrate using [3H-SAM] at 10 uM incubated for 1 hr by scintillation proximity assay. The method, boiled down:
as §2

Data set [8] deals with RNA 5'-monophosphate methyltransferase (Homo sapiens) (UniProt Q7Z5W3). Nature of the data set: Inhibition of BCDIN3D (unknown origin) assessed as reduction in incorporation of [3H]-labeled methyl group into biotinylated substrate using [3H-SAM] at 10 uM incubated for 1 hr by scintillation proximity assay.
In data set [9] the target is Histone-lysine N-methyltransferase KMT5C (Homo sapiens) (UniProt Q86Y97). Put plainly: Inhibition of SUV420H2 (unknown origin) assessed as reduction in incorporation of [3H]-labeled methyl group into biotinylated substrate using [3H-SAM] at 10 uM incubated for 1 hr by scintillation proximity assay.
Data set [10] is filed under the species Homo sapiens. Nature of the data set: Selectivity index, ratio of IC50 for human PRMT8 to IC50 for human PRMT6. The method, boiled down:
as §1

The species entered for data set [11] is Homo sapiens. Put plainly: Inhibition of DNMT3A/3L (unknown origin) at 10 uM using un-biotinylated Poly(2'-deoxyinosinic-2'-deoxycytidylic acid) substrate using [3H-SAM] incubated for 1 hr by scintillation proximity assay. The method, boiled down: as §2
In data set [12] the target is T1, Protein arginine N-methyltransferase 8. Put plainly: Inhibition of PRMT8 (unknown origin) assessed as reduction in incorporation of [3H]-labeled methyl group into biotinylated substrate using [3H-SAM] at 10 uM incubated for 1 hr by scintillation proximity assay. The method, boiled down:
as §2
Target sequence in this assay (Q9NR22 2-394 limits assumed): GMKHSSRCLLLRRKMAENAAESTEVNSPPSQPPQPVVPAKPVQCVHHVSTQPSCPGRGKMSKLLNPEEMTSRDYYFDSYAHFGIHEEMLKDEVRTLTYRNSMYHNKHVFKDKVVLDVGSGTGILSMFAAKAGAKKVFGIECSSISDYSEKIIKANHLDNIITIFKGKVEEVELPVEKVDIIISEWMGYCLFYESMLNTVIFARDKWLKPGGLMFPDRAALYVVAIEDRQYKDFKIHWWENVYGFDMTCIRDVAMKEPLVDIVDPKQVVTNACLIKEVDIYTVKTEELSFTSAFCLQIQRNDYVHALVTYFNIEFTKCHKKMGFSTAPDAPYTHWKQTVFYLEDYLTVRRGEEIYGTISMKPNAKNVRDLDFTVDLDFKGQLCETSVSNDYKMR

Another data set concerns PNT2. Put plainly: Toxicity in human PNT2 cells assessed as reduction in cell viability up to 20 uM incubated for 3 days by CCK8 assay. The class given is cell-based. The following applies: pnt2, 72 h. The method, boiled down:
as §3

Data set [13] has as its target Protein arginine N-methyltransferase 3 (Homo sapiens, UniProt O60678). Put plainly: Covalent binding affinity to human PRMT3 assessed as covalent adduct. formation at 300 uM pre-incubated for 1 hr by mass spectrometry. The method, boiled down:
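PRMT protein at 15 μM was incubated 1 h at room temperature with a 20-fold molar excess of inhibitor (300 μM). The reaction was quenched with 0.1% aqueous TFA, separated by HPLC (5–95% acetonitrile in water) and analysed by ESI time-of-flight LC/MS for protein–ligand adduct mass.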

For data set [14], the species on record is Homo sapiens. Put plainly: Selectivity index, ratio of IC50 for human PRMT4 to IC50 for human PRMT6.
Data set [15] concerns the target Histone-lysine N-methyltransferase NSD3 (Homo sapiens) (UniProt Q9BZ95). Nature of the data set: Inhibition of NSD3 (unknown origin) at 10 uM using [3H-SAM] and nucleosome as substrate incubated for 1 hr by scintillation proximity assay. A digest of the protocol: as §2
In data set [16] the target is Histone-lysine N-methyltransferase SETD2 (Homo sapiens) (UniProt Q9BYW2). Put plainly: Inhibition of SETD2 (unknown origin) assessed as reduction in incorporation of [3H]-labeled methyl group into biotinylated substrate using [3H-SAM] at 10 uM incubated for 1 hr by scintillation proximity assay. A digest of the protocol: as §2
In data set [17] the target is Histone-lysine N-methyltransferase EHMT2 (Homo sapiens) (UniProt Q96KQ7). Nature of the data set: Inhibition of G9a (unknown origin) assessed as reduction in incorporation of [3H]-labeled methyl group into biotinylated substrate using [3H-SAM] at 10 uM incubated for 1 hr by scintillation proximity assay. The method, boiled down:
as §2

T3 sequence (Q96LA8 whole entry, looked up): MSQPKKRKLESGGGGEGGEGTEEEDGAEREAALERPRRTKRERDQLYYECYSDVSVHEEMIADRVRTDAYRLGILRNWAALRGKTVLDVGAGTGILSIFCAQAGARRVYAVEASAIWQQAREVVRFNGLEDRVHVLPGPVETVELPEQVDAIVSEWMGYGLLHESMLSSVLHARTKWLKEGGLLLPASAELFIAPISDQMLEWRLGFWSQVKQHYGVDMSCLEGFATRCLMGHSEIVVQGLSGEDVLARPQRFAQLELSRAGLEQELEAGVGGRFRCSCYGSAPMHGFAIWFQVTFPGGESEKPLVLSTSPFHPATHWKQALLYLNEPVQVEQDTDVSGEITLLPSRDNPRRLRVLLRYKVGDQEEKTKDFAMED
Sequence of Histone-lysine N-methyltransferase PRDM9 (Homo sapiens) (Q9NQV7 whole entry): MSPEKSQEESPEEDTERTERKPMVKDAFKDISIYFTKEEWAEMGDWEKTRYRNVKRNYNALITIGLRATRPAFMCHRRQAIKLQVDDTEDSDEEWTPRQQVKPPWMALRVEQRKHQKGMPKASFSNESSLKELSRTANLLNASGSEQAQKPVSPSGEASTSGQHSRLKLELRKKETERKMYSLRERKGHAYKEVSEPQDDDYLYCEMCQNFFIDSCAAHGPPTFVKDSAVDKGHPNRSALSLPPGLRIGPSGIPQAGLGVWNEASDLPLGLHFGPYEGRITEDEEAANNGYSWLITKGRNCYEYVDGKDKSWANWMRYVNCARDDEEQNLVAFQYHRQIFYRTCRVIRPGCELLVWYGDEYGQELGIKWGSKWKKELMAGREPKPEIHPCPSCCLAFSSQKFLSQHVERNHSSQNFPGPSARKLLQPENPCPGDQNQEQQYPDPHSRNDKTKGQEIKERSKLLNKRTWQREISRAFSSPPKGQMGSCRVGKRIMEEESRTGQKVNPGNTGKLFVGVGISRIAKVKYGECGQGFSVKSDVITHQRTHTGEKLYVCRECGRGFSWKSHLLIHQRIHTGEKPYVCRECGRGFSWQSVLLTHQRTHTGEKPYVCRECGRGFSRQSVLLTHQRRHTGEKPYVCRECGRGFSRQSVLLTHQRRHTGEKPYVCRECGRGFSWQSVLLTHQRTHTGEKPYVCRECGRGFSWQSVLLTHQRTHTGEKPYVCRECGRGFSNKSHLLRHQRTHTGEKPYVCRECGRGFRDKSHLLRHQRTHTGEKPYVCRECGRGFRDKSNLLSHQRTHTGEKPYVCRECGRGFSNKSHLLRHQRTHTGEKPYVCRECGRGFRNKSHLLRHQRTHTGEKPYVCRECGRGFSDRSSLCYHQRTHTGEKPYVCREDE
Sequence of Histone-lysine N-methyltransferase NSD3 (Homo sapiens) (Q9BZ95 whole entry): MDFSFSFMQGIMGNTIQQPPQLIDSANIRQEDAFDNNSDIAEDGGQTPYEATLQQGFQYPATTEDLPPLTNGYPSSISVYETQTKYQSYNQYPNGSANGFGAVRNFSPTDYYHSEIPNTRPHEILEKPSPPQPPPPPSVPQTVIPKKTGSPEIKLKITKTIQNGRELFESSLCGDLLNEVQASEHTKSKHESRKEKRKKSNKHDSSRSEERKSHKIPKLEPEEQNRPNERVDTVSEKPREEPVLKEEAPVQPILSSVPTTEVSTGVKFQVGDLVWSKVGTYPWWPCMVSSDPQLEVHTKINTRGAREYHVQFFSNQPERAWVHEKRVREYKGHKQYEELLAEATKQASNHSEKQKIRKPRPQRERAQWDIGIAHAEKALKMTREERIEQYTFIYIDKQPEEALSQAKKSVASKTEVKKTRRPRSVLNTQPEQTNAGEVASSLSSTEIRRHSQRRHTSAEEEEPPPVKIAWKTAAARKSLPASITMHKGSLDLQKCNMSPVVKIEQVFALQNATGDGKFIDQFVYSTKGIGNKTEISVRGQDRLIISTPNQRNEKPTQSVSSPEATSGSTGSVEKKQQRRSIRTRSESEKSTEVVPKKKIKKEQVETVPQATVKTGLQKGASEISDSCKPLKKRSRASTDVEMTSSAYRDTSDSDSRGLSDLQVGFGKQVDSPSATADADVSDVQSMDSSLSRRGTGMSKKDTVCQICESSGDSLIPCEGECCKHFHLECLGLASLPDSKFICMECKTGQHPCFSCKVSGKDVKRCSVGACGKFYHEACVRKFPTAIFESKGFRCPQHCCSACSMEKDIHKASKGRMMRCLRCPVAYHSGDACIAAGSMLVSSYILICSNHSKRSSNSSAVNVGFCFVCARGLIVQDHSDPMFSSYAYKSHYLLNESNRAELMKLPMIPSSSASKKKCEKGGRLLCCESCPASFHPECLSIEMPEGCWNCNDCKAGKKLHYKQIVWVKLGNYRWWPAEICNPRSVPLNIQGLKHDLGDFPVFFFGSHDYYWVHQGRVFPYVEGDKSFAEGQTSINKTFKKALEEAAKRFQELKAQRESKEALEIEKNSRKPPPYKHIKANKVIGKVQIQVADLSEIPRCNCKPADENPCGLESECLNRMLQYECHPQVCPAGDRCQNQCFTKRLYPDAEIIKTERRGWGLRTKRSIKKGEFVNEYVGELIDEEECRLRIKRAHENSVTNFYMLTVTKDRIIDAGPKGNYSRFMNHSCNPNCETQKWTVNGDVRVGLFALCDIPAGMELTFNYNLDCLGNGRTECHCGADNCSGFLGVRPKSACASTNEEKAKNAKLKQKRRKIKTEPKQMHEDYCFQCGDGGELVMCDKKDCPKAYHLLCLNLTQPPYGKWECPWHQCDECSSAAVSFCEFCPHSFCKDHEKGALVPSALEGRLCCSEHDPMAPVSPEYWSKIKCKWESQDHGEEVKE
Sequence of Histone-lysine N-methyltransferase KMT5C (Homo sapiens) (Q86Y97 whole entry, looked up): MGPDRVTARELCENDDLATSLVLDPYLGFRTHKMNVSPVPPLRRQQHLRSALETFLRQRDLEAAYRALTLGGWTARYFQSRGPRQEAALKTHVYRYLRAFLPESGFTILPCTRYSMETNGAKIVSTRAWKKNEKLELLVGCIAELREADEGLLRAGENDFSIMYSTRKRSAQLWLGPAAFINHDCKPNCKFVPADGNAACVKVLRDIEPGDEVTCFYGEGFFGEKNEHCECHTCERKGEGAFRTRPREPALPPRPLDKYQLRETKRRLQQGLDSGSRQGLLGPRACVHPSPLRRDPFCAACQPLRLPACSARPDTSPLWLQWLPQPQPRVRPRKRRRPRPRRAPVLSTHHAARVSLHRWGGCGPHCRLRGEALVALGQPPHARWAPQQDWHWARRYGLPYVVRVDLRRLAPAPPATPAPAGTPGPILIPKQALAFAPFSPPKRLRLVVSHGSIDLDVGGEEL
Sequence of Protein arginine N-methyltransferase 3 (O60678 2-531 limits assumed): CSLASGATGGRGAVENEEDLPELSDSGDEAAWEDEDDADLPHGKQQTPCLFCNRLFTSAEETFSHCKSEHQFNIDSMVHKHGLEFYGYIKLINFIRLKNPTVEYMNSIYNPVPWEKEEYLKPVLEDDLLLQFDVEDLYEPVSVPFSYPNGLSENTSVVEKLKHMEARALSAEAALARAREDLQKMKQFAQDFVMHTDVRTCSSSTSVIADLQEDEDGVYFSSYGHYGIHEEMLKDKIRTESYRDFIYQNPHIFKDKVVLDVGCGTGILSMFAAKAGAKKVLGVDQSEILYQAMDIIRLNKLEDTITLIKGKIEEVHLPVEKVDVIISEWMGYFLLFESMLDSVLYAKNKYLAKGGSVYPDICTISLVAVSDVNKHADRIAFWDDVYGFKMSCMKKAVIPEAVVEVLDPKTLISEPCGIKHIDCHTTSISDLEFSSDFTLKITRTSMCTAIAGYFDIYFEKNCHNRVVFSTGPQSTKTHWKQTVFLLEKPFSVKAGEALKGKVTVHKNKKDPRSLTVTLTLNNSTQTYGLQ
Sequence of RNA 5'-monophosphate methyltransferase (Homo sapiens) (Q7Z5W3 whole entry): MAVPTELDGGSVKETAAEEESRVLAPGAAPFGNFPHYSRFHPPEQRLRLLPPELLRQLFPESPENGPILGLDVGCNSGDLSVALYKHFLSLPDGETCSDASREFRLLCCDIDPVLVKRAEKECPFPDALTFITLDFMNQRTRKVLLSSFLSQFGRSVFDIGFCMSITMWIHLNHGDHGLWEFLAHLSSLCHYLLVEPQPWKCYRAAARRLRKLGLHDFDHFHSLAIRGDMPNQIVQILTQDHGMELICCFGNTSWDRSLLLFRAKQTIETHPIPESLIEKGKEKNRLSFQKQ

Broadly, the IC50 is the concentration that inhibits the measured activity by half. Read a low IC50 as greater potency. A word on the inhibition: it is the relative decrease from the control value, in per cent. In data set [1], `C=CC(=O)Nc1cccc(-c2c[nH]cc2CN(C)CCN)c1` returned an IC50 of 110 nM. Further, the inhibition was > 50% in data set [2], > 50% in [6], > 90% in data set [7] and > 90% in data set [12]. The inhibition result (in data set [3]; in [4]; in [5]; in data set [8]; in data set [9]; in the data set listed under Homo sapiens [11]) was “inactive” throughout. Moreover, the inhibition entry in data set [15], in [16] and in data set [17] was “inactive” each time. Also, the Activity result in the data set on MCF7 and with PNT2 was “Non-Toxic” throughout. In addition, the figures for the Ratio IC50 in the data set filed under Homo sapiens [10] and in the data set listed under Homo sapiens [14] were 6 and 27, respectively. Moreover, the outcome in data set [13] was inactive.
